One block for each compound: values may come before it.
Tests used:
[1] = molecular target: T1, Macrophage colony-stimulating factor 1 receptor (Homo sapiens, UniProt P07333); test: Inhibition of CSF1R
[2] = test system: NIH3T3; test: Antiproliferative activity against mouse 3T3 cells expressing human CSF1R after 72 hrs by Celltiter assay; type: functional
In short: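 3T3 cells engineered with human full-length CSF-1R, seeded in phenol red-free DMEM with 0.05% BSA and incubated overnight. Treated with DMEM containing 80 ng/ml M-CSF plus insulin, transferrin and selenium at multiple compound concentrations. […] Growth read by MTS-type CellTiter 96 Aqueous One after 72 h.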

[3] = Half life in rat at 3 mg/kg, iv and 10 mg/kg, po; type: ADME, organism-based; conditions: in vivo
[4] = test system: Mus musculus; test: Inhibition of phosphorylated CSF1R level in 3T3/CSF1R mutant cells xenografted nude mouse at 50 mg/kg, po after 6 hrs by ELISA; type: functional
In short: (§1)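 3T3 cells expressing constitutively active human mutant full-length CSF-1R (301–969) were implanted subcutaneously at 5 × 10⁶ cells in female nude mice and grown to tumors >250 mm³. After dosing, tumors were assayed for pCSF-1R by ELISA, and plasma was sampled for drug levels.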

[5] = test system: Mus musculus; test: Inhibition of phosphorylated CSF1R level in 3T3/CSF1R mutant cells xenografted nude mouse at 50 mg/kg, po after 2 hrs by ELISA; type: functional; in short: as §1
[6] = Volume of distribution at steady state in rat at 3 mg/kg, iv and 10 mg/kg, po; type: ADME, organism-based; conditions: in vivo, read-out: Vdss
[7] = Clearance in rat at 3 mg/kg, iv and 10 mg/kg, po; type: ADME, organism-based; conditions: in vivo
[8] = Bioavailability in rat at 3 mg/kg, iv and 10 mg/kg, po; type: ADME, organism-based; conditions: in vivo
[9] = molecular target: Vascular endothelial growth factor receptor 2 (Homo sapiens) (UniProt P35968); test: Inhibition of KDR assessed as residual enzyme activity at 1 uM
[10] = molecular target: Tyrosine-protein kinase JAK2 (Homo sapiens) (UniProt O60674); test: Inhibition of JAK2 assessed as residual enzyme activity at 1 uM
[11] = molecular target: Insulin receptor (Homo sapiens) (UniProt P06213); test: Inhibition of insulin receptor assessed as residual enzyme activity at 1 uM
[12] = molecular target: Inhibitor of nuclear factor kappa-B kinase subunit beta (Homo sapiens) (UniProt O14920); test: Inhibition of IKK-beta assessed as residual enzyme activity at 1 uM
[13] = molecular target: RAF proto-oncogene serine/threonine-protein kinase (Homo sapiens) (UniProt P04049); test: Inhibition of cRaf assessed as residual enzyme activity at 1 uM
[14] = molecular target: Proto-oncogene tyrosine-protein kinase Src (Homo sapiens) (UniProt P12931); test: Inhibition of Src assessed as residual enzyme activity at 1 uM
[15] = molecular target: Tyrosine-protein kinase HCK (Homo sapiens) (UniProt P08631); test: Inhibition of Hck assessed as residual enzyme activity at 1 uM
[16] = molecular target: Mast/stem cell growth factor receptor Kit (Homo sapiens) (UniProt P10721); test: Inhibition of cKit assessed as residual enzyme activity at 1 uM
[17] = molecular target: Platelet-derived growth factor receptor beta (Homo sapiens) (UniProt P09619); test: Inhibition of PDGFRbeta assessed as residual enzyme activity at 1 uM
[18] = molecular target: Fibroblast growth factor receptor 1 (Homo sapiens) (UniProt P11362); test: Inhibition of FGFR1 assessed as residual enzyme activity at 1 uM
[19] = molecular target: Ephrin type-A receptor 2 (Homo sapiens) (UniProt P29317); test: Inhibition of EphA2 assessed as residual enzyme activity at 1 uM
[20] = molecular target: T1, Macrophage colony-stimulating factor 1 receptor; test: Inhibition of CSF1R assessed as residual enzyme activity at 1 uM
[21] = molecular target: Serine/threonine-protein kinase pim-1 (Homo sapiens) (UniProt P11309); test: Inhibition of Pim-1 assessed as residual enzyme activity at 1 uM
[22] = molecular target: Cyclin-dependent kinase 2 (Homo sapiens) (UniProt P24941); test: Inhibition of CDK2/cyclinA assessed as residual enzyme activity at 1 uM
[23] = molecular target: Epidermal growth factor receptor (Homo sapiens) (UniProt P00533); test: Inhibition of EGFR assessed as residual enzyme activity at 1 uM
[24] = molecular target: Hepatocyte growth factor receptor (Homo sapiens) (UniProt P08581); test: Inhibition of Met assessed as residual enzyme activity at 1 uM
[25] = molecular target: Mitogen-activated protein kinase 1 (Homo sapiens) (UniProt P28482); test: Inhibition of MAPK1 assessed as residual enzyme activity at 1 uM
[26] = molecular target: Tyrosine-protein kinase Fyn (Homo sapiens) (UniProt P06241); test: Inhibition of Fyn assessed as residual enzyme activity at 1 uM
[27] = molecular target: Glycogen synthase kinase-3 beta (Homo sapiens) (UniProt P49841); test: Inhibition of GSK3-beta assessed as residual enzyme activity at 1 uM
[28] = molecular target: Insulin-like growth factor 1 receptor (Homo sapiens) (UniProt P08069); test: Inhibition of IGF1-R assessed as residual enzyme activity at 1 uM
[29] = molecular target: Angiopoietin-1 receptor (Homo sapiens) (UniProt Q02763); test: Inhibition of Tie2 assessed as residual enzyme activity at 1 uM
[30] = molecular target: Receptor-type tyrosine-protein kinase FLT3 (Homo sapiens) (UniProt P36888); test: Inhibition of Flt3 assessed as residual enzyme activity at 1 uM

T1 sequence (P07333 whole entry): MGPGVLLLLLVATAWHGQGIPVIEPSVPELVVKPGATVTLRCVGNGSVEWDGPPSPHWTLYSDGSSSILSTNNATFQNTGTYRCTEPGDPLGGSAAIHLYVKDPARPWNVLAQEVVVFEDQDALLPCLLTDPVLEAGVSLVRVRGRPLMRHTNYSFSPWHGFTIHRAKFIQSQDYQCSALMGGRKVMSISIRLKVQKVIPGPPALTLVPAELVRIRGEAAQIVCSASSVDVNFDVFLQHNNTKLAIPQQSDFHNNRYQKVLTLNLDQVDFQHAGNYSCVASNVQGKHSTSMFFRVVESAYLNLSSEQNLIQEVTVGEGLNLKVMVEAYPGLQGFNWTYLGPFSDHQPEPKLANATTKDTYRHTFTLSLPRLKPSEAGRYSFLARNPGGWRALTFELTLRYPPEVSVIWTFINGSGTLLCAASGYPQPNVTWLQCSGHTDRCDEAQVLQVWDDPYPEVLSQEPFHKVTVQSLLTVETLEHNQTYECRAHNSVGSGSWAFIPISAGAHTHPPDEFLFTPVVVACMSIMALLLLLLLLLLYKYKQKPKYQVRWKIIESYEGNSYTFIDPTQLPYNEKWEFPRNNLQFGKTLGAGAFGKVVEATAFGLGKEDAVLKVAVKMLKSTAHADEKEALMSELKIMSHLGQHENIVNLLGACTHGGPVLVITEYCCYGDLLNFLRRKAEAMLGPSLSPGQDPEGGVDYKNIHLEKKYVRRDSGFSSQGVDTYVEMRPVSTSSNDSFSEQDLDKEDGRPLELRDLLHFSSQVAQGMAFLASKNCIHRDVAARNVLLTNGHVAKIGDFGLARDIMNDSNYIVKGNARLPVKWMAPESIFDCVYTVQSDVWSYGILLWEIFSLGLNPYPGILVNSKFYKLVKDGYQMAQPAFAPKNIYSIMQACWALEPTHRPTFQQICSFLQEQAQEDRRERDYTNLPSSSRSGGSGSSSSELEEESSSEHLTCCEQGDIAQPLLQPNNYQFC
Sequence of Insulin receptor (Homo sapiens) (P06213 28-758 limits assumed): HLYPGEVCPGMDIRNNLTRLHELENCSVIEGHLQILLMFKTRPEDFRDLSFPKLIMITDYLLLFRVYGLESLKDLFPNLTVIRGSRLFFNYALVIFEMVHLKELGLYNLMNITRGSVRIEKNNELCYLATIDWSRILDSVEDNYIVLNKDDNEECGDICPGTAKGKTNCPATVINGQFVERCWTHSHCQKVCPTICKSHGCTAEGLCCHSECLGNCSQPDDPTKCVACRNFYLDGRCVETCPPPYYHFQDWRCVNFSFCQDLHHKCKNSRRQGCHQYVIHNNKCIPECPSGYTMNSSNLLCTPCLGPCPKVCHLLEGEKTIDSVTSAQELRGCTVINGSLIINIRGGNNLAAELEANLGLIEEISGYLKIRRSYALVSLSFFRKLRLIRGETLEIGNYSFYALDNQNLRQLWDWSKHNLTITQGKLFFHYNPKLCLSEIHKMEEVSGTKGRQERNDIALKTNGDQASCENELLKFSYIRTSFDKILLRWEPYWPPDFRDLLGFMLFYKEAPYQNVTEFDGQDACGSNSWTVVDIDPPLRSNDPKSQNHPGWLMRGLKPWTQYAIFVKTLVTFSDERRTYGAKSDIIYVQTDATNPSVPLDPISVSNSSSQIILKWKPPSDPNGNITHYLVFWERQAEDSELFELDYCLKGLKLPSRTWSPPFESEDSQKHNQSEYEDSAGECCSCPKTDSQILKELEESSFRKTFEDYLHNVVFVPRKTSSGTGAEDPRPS
Sequence of Insulin receptor (Homo sapiens) (P06213 763-1382 limits assumed): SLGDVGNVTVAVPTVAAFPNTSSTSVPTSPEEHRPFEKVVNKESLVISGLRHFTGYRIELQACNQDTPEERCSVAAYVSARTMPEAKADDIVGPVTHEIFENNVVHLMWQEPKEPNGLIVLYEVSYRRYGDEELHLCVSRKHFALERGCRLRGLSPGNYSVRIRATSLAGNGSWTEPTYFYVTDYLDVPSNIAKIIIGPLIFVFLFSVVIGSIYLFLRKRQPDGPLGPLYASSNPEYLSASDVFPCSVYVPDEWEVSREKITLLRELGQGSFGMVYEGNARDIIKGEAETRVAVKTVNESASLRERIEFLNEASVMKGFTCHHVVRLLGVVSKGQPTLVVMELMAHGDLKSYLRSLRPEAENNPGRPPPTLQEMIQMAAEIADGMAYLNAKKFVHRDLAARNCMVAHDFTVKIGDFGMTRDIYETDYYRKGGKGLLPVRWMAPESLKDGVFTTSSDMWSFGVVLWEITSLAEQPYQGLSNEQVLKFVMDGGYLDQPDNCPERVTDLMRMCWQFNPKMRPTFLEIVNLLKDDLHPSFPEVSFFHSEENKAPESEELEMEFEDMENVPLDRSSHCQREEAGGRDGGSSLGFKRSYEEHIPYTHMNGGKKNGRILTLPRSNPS
Sequence of Tyrosine-protein kinase HCK (Homo sapiens) (P08631 2-526 limits assumed): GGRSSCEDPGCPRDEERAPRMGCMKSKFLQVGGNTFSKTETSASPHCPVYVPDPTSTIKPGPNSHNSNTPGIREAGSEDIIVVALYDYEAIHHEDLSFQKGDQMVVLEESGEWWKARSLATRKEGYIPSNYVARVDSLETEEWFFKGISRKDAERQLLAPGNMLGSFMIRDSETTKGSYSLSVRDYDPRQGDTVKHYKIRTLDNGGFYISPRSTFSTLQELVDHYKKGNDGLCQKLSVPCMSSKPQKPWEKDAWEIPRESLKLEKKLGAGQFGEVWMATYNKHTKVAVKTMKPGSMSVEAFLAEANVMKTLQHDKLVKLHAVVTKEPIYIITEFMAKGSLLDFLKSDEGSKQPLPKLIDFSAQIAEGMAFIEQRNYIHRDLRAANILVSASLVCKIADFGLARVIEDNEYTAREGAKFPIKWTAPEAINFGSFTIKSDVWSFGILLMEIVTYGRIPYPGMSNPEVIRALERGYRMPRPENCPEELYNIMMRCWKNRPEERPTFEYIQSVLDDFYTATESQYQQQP
Sequence of Insulin-like growth factor 1 receptor (Homo sapiens) (P08069 31-736 limits assumed): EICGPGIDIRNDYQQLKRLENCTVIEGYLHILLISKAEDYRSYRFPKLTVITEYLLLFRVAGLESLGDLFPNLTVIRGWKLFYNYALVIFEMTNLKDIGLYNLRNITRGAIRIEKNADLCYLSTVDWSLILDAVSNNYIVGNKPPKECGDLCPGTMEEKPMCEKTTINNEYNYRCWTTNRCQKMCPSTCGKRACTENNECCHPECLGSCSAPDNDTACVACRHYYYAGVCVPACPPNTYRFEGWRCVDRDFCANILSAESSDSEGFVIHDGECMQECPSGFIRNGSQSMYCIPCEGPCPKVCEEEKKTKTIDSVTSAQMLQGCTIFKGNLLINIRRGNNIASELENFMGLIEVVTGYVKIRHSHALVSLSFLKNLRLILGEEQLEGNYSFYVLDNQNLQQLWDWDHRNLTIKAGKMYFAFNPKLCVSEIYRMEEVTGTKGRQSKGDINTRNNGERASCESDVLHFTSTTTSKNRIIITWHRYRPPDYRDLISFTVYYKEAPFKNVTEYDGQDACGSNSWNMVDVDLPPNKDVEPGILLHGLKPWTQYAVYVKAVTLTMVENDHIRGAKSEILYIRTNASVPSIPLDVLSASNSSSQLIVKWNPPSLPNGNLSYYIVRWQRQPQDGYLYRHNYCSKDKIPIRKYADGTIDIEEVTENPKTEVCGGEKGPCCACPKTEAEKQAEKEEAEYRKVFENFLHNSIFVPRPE
Sequence of Insulin-like growth factor 1 receptor (Homo sapiens) (P08069 741-1367 limits assumed): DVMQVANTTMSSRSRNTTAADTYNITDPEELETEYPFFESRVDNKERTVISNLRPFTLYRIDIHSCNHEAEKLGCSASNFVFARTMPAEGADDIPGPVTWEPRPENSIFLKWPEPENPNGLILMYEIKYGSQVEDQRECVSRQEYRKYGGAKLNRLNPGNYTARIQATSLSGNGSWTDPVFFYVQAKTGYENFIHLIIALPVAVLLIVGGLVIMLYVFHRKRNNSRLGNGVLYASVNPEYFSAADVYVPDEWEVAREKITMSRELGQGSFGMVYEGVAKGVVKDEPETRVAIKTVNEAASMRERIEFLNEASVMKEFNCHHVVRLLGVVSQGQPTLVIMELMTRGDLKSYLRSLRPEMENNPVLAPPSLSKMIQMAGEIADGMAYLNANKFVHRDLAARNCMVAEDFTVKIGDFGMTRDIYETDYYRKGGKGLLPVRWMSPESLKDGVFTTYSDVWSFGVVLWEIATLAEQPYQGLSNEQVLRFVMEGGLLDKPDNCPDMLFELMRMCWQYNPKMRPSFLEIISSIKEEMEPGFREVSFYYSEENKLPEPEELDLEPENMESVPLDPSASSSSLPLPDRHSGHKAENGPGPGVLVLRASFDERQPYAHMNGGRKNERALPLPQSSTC
Sequence of Serine/threonine-protein kinase pim-1 (Homo sapiens) (P11309 whole entry, looked up): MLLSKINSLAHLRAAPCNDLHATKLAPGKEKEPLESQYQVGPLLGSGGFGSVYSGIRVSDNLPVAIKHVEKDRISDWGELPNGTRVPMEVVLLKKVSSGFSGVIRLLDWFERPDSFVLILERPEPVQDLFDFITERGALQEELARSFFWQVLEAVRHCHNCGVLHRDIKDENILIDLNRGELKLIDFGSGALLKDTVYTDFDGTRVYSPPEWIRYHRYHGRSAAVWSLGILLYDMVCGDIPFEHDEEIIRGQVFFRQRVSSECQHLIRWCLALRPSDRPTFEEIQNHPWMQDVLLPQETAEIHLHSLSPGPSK
Sequence of Glycogen synthase kinase-3 beta (Homo sapiens) (P49841 whole entry, looked up): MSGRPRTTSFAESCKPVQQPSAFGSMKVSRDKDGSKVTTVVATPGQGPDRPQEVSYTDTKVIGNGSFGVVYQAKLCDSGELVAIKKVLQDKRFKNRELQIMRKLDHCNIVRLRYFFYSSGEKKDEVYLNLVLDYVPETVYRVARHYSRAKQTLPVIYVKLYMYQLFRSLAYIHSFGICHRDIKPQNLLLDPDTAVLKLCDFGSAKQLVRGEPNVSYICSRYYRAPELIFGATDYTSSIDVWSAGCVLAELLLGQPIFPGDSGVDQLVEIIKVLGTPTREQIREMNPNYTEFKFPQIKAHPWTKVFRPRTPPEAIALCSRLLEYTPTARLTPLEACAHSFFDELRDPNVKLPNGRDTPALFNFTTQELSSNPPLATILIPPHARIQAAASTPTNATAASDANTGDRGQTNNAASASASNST

Compound: Cc1ccc(NC(=O)c2cccc(C(F)(F)F)c2)cc1NC(=O)c1cccnc1
- IC50 [1]: 0.011 µM
- Activity [2]: 2.15 µM

Compound: Cc1ccc(NC(=O)c2cccc(C(F)(F)F)c2)cc1C(=O)Nc1ccccc1
- IC50 [1]: > 50 µM
- Activity [2]: >10 µM

Compound: O=C(Nc1ccc(Cl)c(C(=O)Nc2cccnc2)c1)c1cccc(Cl)c1
- half-life [3]: 1.1 h
- IC50 [1]: 0.01 µM
- Vd [6]: 1.4 L/kg
- clearance [7]: 16 mL/min/kg
- bioavailability [8]: 33%
- Activity [2]: 0.33 µM

Compound: Cc1ccc(C(=O)Nc2cccc(C(F)(F)F)c2)cc1C(=O)Nc1cccnc1
- IC50 [1]: 6.9 µM

Compound: O=C(Nc1ccc(Cl)c(C(=O)Nc2cnc(C3CC3)s2)c1)c1cccc(C(F)(F)F)c1
- IC50 [1]: 0.14 µM
- Activity [2]: 0.1 µM

Compound: CCN(CC)CCNC(=O)c1c(C)[nH]c(/C=C2\C(=O)Nc3ccc(F)cc32)c1C.O=C(O)C[C@H](O)C(=O)O [SUNITINIB MALATE]
- Activity [2]: 0.09 µM

Compound: Cc1cccc(C(=O)Nc2ccc(Cl)c(C(=O)Nc3cccnc3)c2)c1
- half-life [3]: 0.8 h
- IC50 [1]: 0.01 µM
- Vd [6]: 1.3 L/kg
- clearance [7]: 30 mL/min/kg
- bioavailability [8]: 28%
- Activity [2]: 0.24 µM

Compound: Cc1ccc(C(=O)Nc2cccc(C(F)(F)F)c2)cc1NC(=O)c1cccnc1
- IC50 [1]: 0.032 µM
- Activity [2]: 1.34 µM

Compound: Cc1cc(C)cc(C(=O)Nc2ccc(Cl)c(C(=O)Nc3cccnc3)c2)c1
- IC50 [1]: 0.008 µM
- Activity [2]: 0.05 µM

Compound: O=C(Nc1ccc(Cl)c(C(=O)Nc2cccnc2)c1)c1ccc(Cl)c(Cl)c1
- IC50 [1]: 0.003 µM
- Activity [2]: 0.09 µM

Compound: COc1cccc(C(=O)Nc2ccc(Cl)c(C(=O)Nc3cccnc3)c2)c1
- IC50 [1]: 0.009 µM
- Activity [2]: 0.94 µM

Compound: Cc1cc(C)cc(C(=O)Nc2ccc(Cl)c(C(=O)Nc3cnc(C)s3)c2)c1
- half-life [3]: 1.3 h
- inhibition in vivo at 50 mg/kg [4]: 60%
- IC50 [1]: 0.006 µM
- inhibition in vivo at 50 mg/kg [5]: 90%
- Vd [6]: 1.2 L/kg
- clearance [7]: 14 mL/min/kg
- bioavailability [8]: 27%
- Activity [2]: 0.06 µM

Compound: CN(C)c1cccc(C(=O)Nc2ccc(Cl)c(C(=O)Nc3cccnc3)c2)c1
- IC50 [1]: 0.016 µM
- Activity [2]: 0.77 µM

Compound: Cc1cc(C)cc(C(=O)Nc2ccc(C)c(C(=O)Nc3cnc(C)s3)c2)c1
- IC50 [1]: 0.004 µM
- Activity [2]: 0.1 µM

Compound: Cc1cc(C)cc(C(=O)Nc2ccc(Cl)c(C(=O)Nc3cnc(C(C)C)s3)c2)c1
- IC50 [1]: 0.031 µM
- Activity [2]: 0.11 µM

Compound: O=C(Nc1ccc(Cl)c(C(=O)Nc2cccnc2)c1)c1cc(Cl)cc(Cl)c1
- IC50 [1]: 0.003 µM
- Activity [2]: 0.13 µM

Compound: O=C(Nc1ccc(Cl)c(C(=O)Nc2cccnc2)c1)c1cccc(Br)c1
- IC50 [1]: 0.014 µM
- Activity [2]: 0.26 µM

Compound: Cc1ccc(NC(=O)c2cccc(N(C)S(C)(=O)=O)c2)cc1NC(=O)c1ccc2ncccc2c1
- IC50 [1]: 0.089 µM

Compound: O=C(Nc1ccc(Cl)c(C(=O)Nc2cncs2)c1)c1cccc(Cl)c1
- half-life [3]: 0.5 h
- IC50 [1]: 0.005 µM
- Vd [6]: 1.8 L/kg
- clearance [7]: 54 mL/min/kg
- bioavailability [8]: 20%
- Activity [2]: 0.52 µM

Compound: Cc1cc(C)cc(C(=O)Nc2ccc(Cl)c(C(=O)Nc3cncs3)c2)c1
- IC50 [1]: 0.003 µM
- Activity [2]: 0.11 µM

Compound: Cc1ccc(C(=O)Nc2ccc(Cl)c(C(=O)Nc3cccnc3)c2)cc1C
- IC50 [1]: 0.005 µM
- Activity [2]: 0.15 µM

Compound: O=C(Nc1ccc(Cl)c(C(=O)Nc2cccnc2)c1)c1cccc(F)c1
- IC50 [1]: 0.025 µM
- Activity [2]: 1.64 µM

Second part, led by results:

- half-life [3]: 7.3 h
- IC50 [1]: 0.007 µM
- Vd [6]: 1.4 L/kg
- clearance [7]: 2 mL/min/kg
- bioavailability [8]: 31%
Compound: Cc1ncc(NC(=O)c2cc(NC(=O)c3cc(F)cc(C(F)(F)F)c3)ccc2Cl)s1
- inhibition in vivo at 50 mg/kg [4]: 100%
- inhibition in vivo at 50 mg/kg [5]: 100%
- Activity [2]: 0.11 µM

- Activity [9]: 10%
- Activity [10]: 112%
- Activity [11]: 108%
- Activity [12]: 112%
- Activity [13]: 9%
- Activity [14]: 10%
- half-life [3]: 1.2 h
- Activity [15]: 6%
- Activity [16]: 57%
- Activity [17]: 45%
- Activity [18]: 111%
- IC50 [1]: 0.007 µM
- Activity [19]: 5%
- Activity [20]: 1%
- Activity [21]: 116%
- Vd [6]: 1.1 L/kg
- clearance [7]: 13 mL/min/kg
- Activity [22]: 95%
- bioavailability [8]: 62%
- Activity [23]: 118%
- Activity [24]: 109%
- Activity [25]: 116%
- Activity [26]: 7%
- Activity [27]: 91%
- Activity [28]: 107%
- Activity [29]: 111%
- Activity [30]: 114%
Compound: Cc1ncc(NC(=O)c2cc(NC(=O)c3cccc(C(F)(F)F)c3)ccc2Cl)s1
- inhibition in vivo at 50 mg/kg [4]: 35%
- inhibition in vivo at 50 mg/kg [5]: 70%
- Activity [2]: 0.05 µM

- half-life [3]: 1 h
- IC50 [1]: 0.016 µM
- Vd [6]: 1.5 L/kg
- clearance [7]: 20 mL/min/kg
- bioavailability [8]: 76%
Compound: O=C(Nc1ccc(Cl)c(C(=O)Nc2cccnc2)c1)c1cccc(C(F)(F)F)c1
- Activity [2]: 0.14 µM

- half-life [3]: 1 h
- IC50 [1]: 0.013 µM
- Vd [6]: 2.2 L/kg
- clearance [7]: 37 mL/min/kg
- bioavailability [8]: 65%
Compound: CC(C)c1ncc(NC(=O)c2cc(NC(=O)c3cccc(C(F)(F)F)c3)ccc2Cl)s1
- Activity [2]: 0.15 µM

- IC50 [1]: 0.01 µM
Compound: Cc1ncc(NC(=O)c2cc(NC(=O)c3cccc(C(F)(F)F)c3)ccc2C)s1
- Activity [2]: 0.11 µM

- half-life [3]: 1.2 h
- IC50 [1]: 0.003 µM
- Vd [6]: 4.2 L/kg
- clearance [7]: 58 mL/min/kg
- bioavailability [8]: 40%
Compound: O=C(Nc1ccc(Cl)c(C(=O)Nc2cncs2)c1)c1cccc(C(F)(F)F)c1
- Activity [2]: 0.27 µM

- half-life [3]: 1 h
- IC50 [1]: 0.037 µM
- Vd [6]: 1 L/kg
- clearance [7]: 16 mL/min/kg
- bioavailability [8]: 40%
Compound: Cc1ccc(NC(=O)c2cccc(C(F)(F)F)c2)cc1C(=O)Nc1cccnc1
- Activity [2]: 0.23 µM

- IC50 [1]: 0.011 µM
Compound: Cc1ncc(NC(=O)c2cc(NC(=O)c3cc(F)cc(Cl)c3)ccc2Cl)s1
- Activity [2]: 0.13 µM

- IC50 [1]: 0.007 µM
Compound: Cc1ncc(NC(=O)c2cc(NC(=O)c3cccc(Cl)c3)ccc2C)s1
- Activity [2]: 0.32 µM

- half-life [3]: 0.9 h
- IC50 [1]: 0.004 µM
- Vd [6]: 0.9 L/kg
- clearance [7]: 12 mL/min/kg
- bioavailability [8]: 43%
Compound: Cc1ncc(NC(=O)c2cc(NC(=O)c3cccc(Cl)c3)ccc2Cl)s1
- Activity [2]: 0.18 µM
